Laboratory results published in ChEMBL document CHEMBL1157570, “Development of potent and selective inhibitors of ecto-5'-nucleotidase based on an anthraquinone scaffold” (J Med Chem, 2010).

The compounds below were run against T1, Ectonucleoside triphosphate diphosphohydrolase 1 (Homo sapiens, UniProt P49961) (assay: Inhibition of human NTPdase1 by capillary electrophoresis method).
T1 sequence (P49961 whole entry): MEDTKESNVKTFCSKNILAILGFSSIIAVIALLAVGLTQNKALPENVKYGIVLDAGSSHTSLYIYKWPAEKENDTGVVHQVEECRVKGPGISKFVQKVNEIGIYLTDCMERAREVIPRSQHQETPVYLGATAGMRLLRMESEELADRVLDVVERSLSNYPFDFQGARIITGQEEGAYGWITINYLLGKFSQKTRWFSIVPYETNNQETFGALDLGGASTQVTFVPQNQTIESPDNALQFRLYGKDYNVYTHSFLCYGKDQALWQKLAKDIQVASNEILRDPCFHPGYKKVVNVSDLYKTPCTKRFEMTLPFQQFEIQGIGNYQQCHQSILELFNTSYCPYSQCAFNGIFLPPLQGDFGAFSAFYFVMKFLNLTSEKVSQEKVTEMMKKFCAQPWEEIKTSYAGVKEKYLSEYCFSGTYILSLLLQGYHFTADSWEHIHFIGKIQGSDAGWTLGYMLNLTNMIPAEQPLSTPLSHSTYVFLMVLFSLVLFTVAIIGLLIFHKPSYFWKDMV
Outline: (§1)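 Membrane preparations containing human NTPDase1, 2 or 3. Inhibitor added in water or 1% DMSO. Incubated 10 min at 37 °C, stopped at 99 °C for 5 min. Diluted with 20 μM UMP as internal standard, then analysed by capillary electrophoresis. Triplicates in two experiments.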

Nc1c(S(=O)(=O)O)cc(Nc2ccc(O)cc2)c2c1C(=O)c1ccccc1C2=O gave a Ki of 10.7 µM.

What follows are compounds tested against P2Y purinoceptor 4 (Homo sapiens, UniProt P51582) (assay: Antagonist activity at human P2Y4 receptor expressed in astrocytoma cells assessed as inhibition of intracellular calcium mobilization).
Type: functional, cell-based
Outline: (§2)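 Astrocytoma cells stably expressing the receptor, loaded with Fura-2 AM. Cells preincubated with test agent for at least 20 min, then challenged with 1 μM UTP (P2Y2), 3 μM UTP (P2Y4) or 3 μM UDP (P2Y6). Ca2+ fluorescence read at ex 320/em 520 nm. Full curves (7-8 concentrations over 3 log units) run when inhibition exceeded 40% at 10 μM. Three experiments, each in triplicate.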

Sequence of P2Y purinoceptor 4 (P51582 whole entry): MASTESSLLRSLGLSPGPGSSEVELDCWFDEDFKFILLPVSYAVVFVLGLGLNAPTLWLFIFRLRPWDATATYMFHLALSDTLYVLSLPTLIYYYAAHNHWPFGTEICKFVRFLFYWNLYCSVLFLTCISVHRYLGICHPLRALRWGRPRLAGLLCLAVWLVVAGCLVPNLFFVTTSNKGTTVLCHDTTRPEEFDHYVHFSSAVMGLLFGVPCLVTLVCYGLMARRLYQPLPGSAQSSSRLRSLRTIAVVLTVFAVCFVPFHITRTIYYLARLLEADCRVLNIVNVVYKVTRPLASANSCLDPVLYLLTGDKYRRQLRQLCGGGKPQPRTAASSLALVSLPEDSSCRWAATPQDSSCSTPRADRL

In order of rising IC50:
1. Nc1c(S(=O)(=O)O)cc(Nc2ccc(O)cc2)c2c1C(=O)c1ccccc1C2=O  2.37 µM
2. Nc1c(S(=O)(=O)O)cc(Nc2ccc(Nc3nc(Cl)nc(Nc4cccc(S(=O)(=O)O)c4)n3)c(S(=O)(=O)O)c2)c2c1C(=O)c1ccccc1C2=O [RB 2]  9.79 µM

These compounds were tested against T2, Ectonucleoside triphosphate diphosphohydrolase 2 (Homo sapiens, UniProt Q9Y5L3) (assay: Inhibition of human NTPdase2 by capillary electrophoresis method).
T2 sequence (Q9Y5L3 whole entry): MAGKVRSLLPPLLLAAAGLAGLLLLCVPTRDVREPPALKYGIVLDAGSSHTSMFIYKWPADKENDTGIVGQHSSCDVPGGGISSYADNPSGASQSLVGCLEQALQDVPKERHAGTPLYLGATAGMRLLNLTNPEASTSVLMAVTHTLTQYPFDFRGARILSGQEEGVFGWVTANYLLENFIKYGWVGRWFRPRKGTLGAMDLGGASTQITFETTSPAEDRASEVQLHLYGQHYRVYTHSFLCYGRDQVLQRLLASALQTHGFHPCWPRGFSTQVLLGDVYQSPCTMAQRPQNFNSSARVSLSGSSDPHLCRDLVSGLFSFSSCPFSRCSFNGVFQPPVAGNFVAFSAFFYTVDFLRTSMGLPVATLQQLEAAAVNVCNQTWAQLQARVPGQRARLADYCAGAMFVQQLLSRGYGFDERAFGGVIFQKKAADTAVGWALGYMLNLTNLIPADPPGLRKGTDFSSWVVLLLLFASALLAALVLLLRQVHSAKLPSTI
Outline: as §1

Nc1c(S(=O)(=O)O)cc(Nc2ccc(O)cc2)c2c1C(=O)c1ccccc1C2=O gave a Ki greater than 200 µM.

Each compound was assayed against P2Y purinoceptor 6 (Rattus norvegicus, UniProt Q63371) (assay: Antagonist activity at rat P2Y6 receptor expressed in astrocytoma cells assessed as inhibition of intracellular calcium mobilization).
Type: functional, cell-based
Outline: as §2

Sequence of P2Y purinoceptor 6 (Q63371 whole entry): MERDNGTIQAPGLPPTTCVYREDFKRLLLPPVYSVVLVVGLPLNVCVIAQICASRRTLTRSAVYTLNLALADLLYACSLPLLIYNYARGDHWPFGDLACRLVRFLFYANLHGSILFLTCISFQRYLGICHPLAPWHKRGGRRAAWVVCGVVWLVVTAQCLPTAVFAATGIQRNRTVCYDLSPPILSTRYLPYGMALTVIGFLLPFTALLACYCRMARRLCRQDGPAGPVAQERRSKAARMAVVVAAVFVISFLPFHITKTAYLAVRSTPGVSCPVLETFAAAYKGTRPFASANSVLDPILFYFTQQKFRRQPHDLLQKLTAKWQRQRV

Nc1c(S(=O)(=O)O)cc(Nc2ccc(O)cc2)c2c1C(=O)c1ccccc1C2=O gave an IC50 of 5.3 µM.

Each compound was assayed against T3, 5'-nucleotidase (Rattus norvegicus) (UniProt P21588) (assay: Inhibition of rat ecto-5'-nucleotidase expressed in Sf9 cells at 1 mM by capillary electrophoresis method).
T3 sequence (whole entry): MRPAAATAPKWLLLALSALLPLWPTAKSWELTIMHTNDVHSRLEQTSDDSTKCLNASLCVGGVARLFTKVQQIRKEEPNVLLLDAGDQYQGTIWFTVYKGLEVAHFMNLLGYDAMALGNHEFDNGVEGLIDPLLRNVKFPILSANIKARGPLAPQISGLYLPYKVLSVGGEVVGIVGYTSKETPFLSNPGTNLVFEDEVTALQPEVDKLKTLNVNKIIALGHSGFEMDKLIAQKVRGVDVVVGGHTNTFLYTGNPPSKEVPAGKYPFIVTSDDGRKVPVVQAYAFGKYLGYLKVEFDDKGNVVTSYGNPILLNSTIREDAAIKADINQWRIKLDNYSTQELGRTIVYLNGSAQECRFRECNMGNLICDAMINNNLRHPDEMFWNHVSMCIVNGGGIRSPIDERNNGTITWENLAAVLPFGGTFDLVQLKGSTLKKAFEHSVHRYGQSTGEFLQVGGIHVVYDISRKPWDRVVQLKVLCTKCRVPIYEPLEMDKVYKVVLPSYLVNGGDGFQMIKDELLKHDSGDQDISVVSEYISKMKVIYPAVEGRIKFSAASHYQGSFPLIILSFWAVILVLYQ
Outline: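 Test agent at 1 mM with 500 μM AMP in 10 mM Hepes pH 7.4, 2 mM MgCl2, 1 mM CaCl2. Incubated 15 min at 37 °C, stopped at 99 °C for 10 min. Adenosine quantified by capillary electrophoresis, UV peak area at 260 nm.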

In order of rising inhibition:
1. Nc1c(S(=O)(=O)O)cc(Nc2cccc3ccc(S(=O)(=O)O)cc23)c2c1C(=O)c1ccccc1C2=O  0%
2. Cc1cc(Nc2ccccc2)c2c(c1N)C(=O)c1ccccc1C2=O  4%
3. COc1ccccc1Nc1cc(S(=O)(=O)O)c(N)c2c1C(=O)c1ccccc1C2=O  9%
4. Nc1c(S(=O)(=O)O)cc(Nc2ccccc2S(=O)(=O)O)c2c1C(=O)c1ccccc1C2=O  14%
5. CC(C)Nc1cc(S(=O)(=O)O)c(N)c2c1C(=O)c1ccccc1C2=O  15%
6. Cc1ccc(C)c(Nc2cc(S(=O)(=O)O)c(N)c3c2C(=O)c2ccccc2C3=O)c1  26%
7. Nc1c(S(=O)(=O)O)cc(Nc2cccc(C(=O)O)c2)c2c1C(=O)c1ccccc1C2=O  26%
8. Nc1c(S(=O)(=O)O)cc(Nc2ccc(CC(=O)O)cc2)c2c1C(=O)c1ccccc1C2=O  26%
9. Nc1c(S(=O)(=O)O)cc(Nc2cc(Cl)ccc2C(=O)O)c2c1C(=O)c1ccccc1C2=O  27%
10. CCOP(=O)(Cc1ccc(Nc2cc(S(=O)(=O)O)c(N)c3c2C(=O)c2ccccc2C3=O)cc1)OCC  28%
11. CCOc1ccc(Nc2cc(S(=O)(=O)O)c(N)c3c2C(=O)c2ccccc2C3=O)cc1  31%
12. Nc1cccc(Nc2cc(S(=O)(=O)O)c(N)c3c2C(=O)c2ccccc2C3=O)c1  31%
13. Cc1ccccc1Nc1cc(S(=O)(=O)O)c(N)c2c1C(=O)c1ccccc1C2=O  33%
14. Nc1c(S(=O)(=O)O)cc(Nc2ccc(C(=O)O)cc2)c2c1C(=O)c1ccccc1C2=O  34%
15. Nc1c(S(=O)(=O)O)cc(Nc2ccc(Nc3ccccc3)cc2)c2c1C(=O)c1ccccc1C2=O  37%
16. Cc1cccc(Nc2cc(S(=O)(=O)O)c(N)c3c2C(=O)c2ccccc2C3=O)c1C  39%
17. Nc1c(S(=O)(=O)O)cc(NCc2ccccc2)c2c1C(=O)c1ccccc1C2=O  43%
18. COc1ccc(CCNc2cc(S(=O)(=O)O)c(N)c3c2C(=O)c2ccccc2C3=O)cc1OC  44%
19. Nc1cc(Nc2cc(S(=O)(=O)O)c(N)c3c2C(=O)c2ccccc2C3=O)cc(C(=O)O)c1  44%
20. Cc1ccc(Nc2cc(S(=O)(=O)O)c(N)c3c2C(=O)c2ccccc2C3=O)c(C)c1  47%
21. Nc1ccccc1Nc1cc(S(=O)(=O)O)c(N)c2c1C(=O)c1ccccc1C2=O  47%
22. Nc1c(S(=O)(=O)O)cc(NC2CCCC2)c2c1C(=O)c1ccccc1C2=O  51%
23. Nc1c(S(=O)(=O)O)cc(Nc2ccc(Cl)cc2C(=O)O)c2c1C(=O)c1ccccc1C2=O  52%
24. Nc1c(S(=O)(=O)O)cc(NCCc2ccccc2)c2c1C(=O)c1ccccc1C2=O  53%
25. CCOc1ccccc1Nc1cc(S(=O)(=O)O)c(N)c2c1C(=O)c1ccccc1C2=O  56%
26. Nc1c(S(=O)(=O)O)cc(Nc2ccc(Br)cc2C(=O)O)c2c1C(=O)c1ccccc1C2=O  56%
27. Nc1c(S(=O)(=O)O)cc(Nc2cc3ccccc3c3ccccc23)c2c1C(=O)c1ccccc1C2=O  58%
28. Nc1c(S(=O)(=O)O)cc(Nc2cc(F)ccc2C(=O)O)c2c1C(=O)c1ccccc1C2=O  60%
29. Nc1c(S(=O)(=O)O)cc(NCCc2ccc(Cl)cc2)c2c1C(=O)c1ccccc1C2=O  62%

Each compound was assayed against T4, 5'-nucleotidase (Rattus norvegicus, UniProt P21588) (assay: Inhibition of rat ecto-5'-nucleotidase expressed in Sf9 cells by capillary electrophoresis method).
T4 sequence (P21588 whole entry): T3 sequence (whole entry)
Outline: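 Rat eN, GST-fused, made in Sf9 cells and purified on GSH-agarose. 500 μM AMP in Hepes pH 7.4 with Mg2+/Ca2+, 37 °C for 15 min. Adenosine measured by capillary electrophoresis at 260 nm. Inhibitor at 6-8 concentrations spanning about 3 log units. […] Three experiments, each in duplicate.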

In order of rising Ki:
1. Nc1ncnc2c1ncn2[C@H]1O[C@@H](COP(=O)(O)CP(=O)(O)O)[C@H](O)[C@@H]1O  0.00087 µM
2. Nc1ccc(Nc2cc(S(=O)(=O)O)c(N)c3c2C(=O)c2ccccc2C3=O)cc1  0.297 µM
3. Nc1c(S(=O)(=O)O)cc(Nc2ccc(O)cc2)c2c1C(=O)c1ccccc1C2=O  0.62 µM
4. Nc1c(S(=O)(=O)O)cc(Nc2ccc3ccccc3c2)c2c1C(=O)c1ccccc1C2=O  1.47 µM
5. Nc1c(S(=O)(=O)O)cc(Nc2ccc(Oc3ccccc3)cc2)c2c1C(=O)c1ccccc1C2=O  1.51 µM
6. Nc1c(S(=O)(=O)O)cc(NC2CCCCC2)c2c1C(=O)c1ccccc1C2=O  1.66 µM
7. Nc1c(S(=O)(=O)O)cc(Nc2ccccc2O)c2c1C(=O)c1ccccc1C2=O  1.84 µM
8. Cc1ccc2ccccc2c1Nc1cc(S(=O)(=O)O)c(N)c2c1C(=O)c1ccccc1C2=O  2.74 µM
9. Nc1c(S(=O)(=O)O)cc(Nc2cccc3cc4ccccc4cc23)c2c1C(=O)c1ccccc1C2=O  2.93 µM
10. Nc1c(S(=O)(=O)O)cc(Nc2ccc(Nc3nc(Cl)nc(Nc4cccc(S(=O)(=O)O)c4)n3)c(S(=O)(=O)O)c2)c2c1C(=O)c1ccccc1C2=O [RB 2]  3.07 µM
11. Nc1c(S(=O)(=O)O)cc(Nc2ccc(S(=O)(=O)O)cc2)c2c1C(=O)c1ccccc1C2=O  3.43 µM
12. Nc1c(S(=O)(=O)O)cc(Nc2ccc3cc(C(=O)O)ccc3c2)c2c1C(=O)c1ccccc1C2=O  3.43 µM
13. Nc1c(S(=O)(=O)O)cc(Nc2ccc(Cl)cc2)c2c1C(=O)c1ccccc1C2=O  4.81 µM
14. Nc1c(S(=O)(=O)O)cc(Nc2ccc(F)cc2)c2c1C(=O)c1ccccc1C2=O  5.67 µM
15. Nc1c(S(=O)(=O)O)cc(Nc2cccc3cccc(S(=O)(=O)O)c23)c2c1C(=O)c1ccccc1C2=O  6.05 µM
16. Nc1c(S(=O)(=O)O)cc(Nc2ccccc2C(=O)O)c2c1C(=O)c1ccccc1C2=O  6.53 µM
17. Nc1ccc(Nc2cc(S(=O)(=O)O)c(N)c3c2C(=O)c2ccccc2C3=O)cc1S(=O)(=O)O  10 µM
18. Nc1c(S(=O)(=O)O)cc(Nc2ccc(Br)cc2)c2c1C(=O)c1ccccc1C2=O  11.3 µM
19. Nc1c(S(=O)(=O)O)cc(Nc2cccc3c(S(=O)(=O)O)cccc23)c2c1C(=O)c1ccccc1C2=O  11.7 µM
20. Cc1cccc(Nc2cc(S(=O)(=O)O)c(N)c3c2C(=O)c2ccccc2C3=O)c1  12.3 µM
21. Nc1c(S(=O)(=O)O)cc(Nc2cccc3cc(S(=O)(=O)O)ccc23)c2c1C(=O)c1ccccc1C2=O  15.3 µM
22. Nc1cc(Nc2cc(S(=O)(=O)O)c(N)c3c2C(=O)c2ccccc2C3=O)ccc1S(=O)(=O)O  25.2 µM
23. Cc1cc(C)c(Nc2cc(S(=O)(=O)O)c(N)c3c2C(=O)c2ccccc2C3=O)c(C)c1N  36 µM
24. Nc1ccccc1Nc1cc(S(=O)(=O)O)c(N)c2c1C(=O)c1ccccc1C2=O  47 µM
25. Cc1ccc(Nc2cc(S(=O)(=O)O)c(N)c3c2C(=O)c2ccccc2C3=O)cc1  360 µM

What follows are compounds tested against P2Y purinoceptor 2 (Homo sapiens, UniProt P41231) (assay: Antagonist activity at human P2Y2 receptor expressed in astrocytoma cells assessed as inhibition of intracellular calcium mobilization).
Type: functional, cell-based
Outline: as §2

Sequence of P2Y purinoceptor 2 (P41231 whole entry): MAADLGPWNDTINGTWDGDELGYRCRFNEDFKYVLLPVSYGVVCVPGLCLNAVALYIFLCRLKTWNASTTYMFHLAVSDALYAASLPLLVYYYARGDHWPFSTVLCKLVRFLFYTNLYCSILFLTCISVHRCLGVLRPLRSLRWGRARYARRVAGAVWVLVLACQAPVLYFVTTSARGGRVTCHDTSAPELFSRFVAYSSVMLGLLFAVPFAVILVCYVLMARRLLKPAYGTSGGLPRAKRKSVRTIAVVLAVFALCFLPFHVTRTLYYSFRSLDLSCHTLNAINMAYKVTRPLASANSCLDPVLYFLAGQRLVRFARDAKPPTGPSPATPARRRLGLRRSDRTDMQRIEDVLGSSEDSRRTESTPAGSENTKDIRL

In the case of Nc1c(S(=O)(=O)O)cc(Nc2ccc(O)cc2)c2c1C(=O)c1ccccc1C2=O, the IC50 is reported as 4.63 µM.
